Assay results from different studies.
Protocols differ between the studies behind these lines.
Target: Cytochrome P450 2C19 (CYP2C19, Homo sapiens, UniProt P33261)
Observed: enzyme activity
Mode: inhibitor

COc1ccc(Oc2ccc(CN(Cc3ccccc3)Cc3cnc4nc(N)nc(N)c4n3)cc2)cc1  inhibition (luciferase; 10 µM): 102%
C=CC(=O)Nc1cc(Nc2nccc(Nc3cc(Cl)c(F)cc3C(C)(C)O)n2)c(OC)cc1N1CC[C@@H](N(C)C)C1  inhibition (human, liver microsomes; 10 µM): < 20%
N=C(N)N1CC=C(c2coc(C(=O)Nc3ccc(C4=CCN(C(=N)N)CC4)c(F)c3)c2)CC1  inhibition (liver microsomes; 10 µM): 2.2%
CCc1cc(/C(C)=N/OCc2ccc(C3CCCCC3)c(C(F)(F)F)c2)ccc1CN1CC(C(=O)O)C1  inhibition (human, liver microsomes; 100 µM, 20 min): 9.4%
N=C(N)NCc1ccc(NC(=O)C23CCC(C(=O)Nc4ccc(C5=CCN(C(=N)N)CC5)cc4)(CC2)CC3)cc1  inhibition (liver microsomes; 10 µM): 28.6%
Nc1nc(N)c2nc(CNc3ccc(C(=O)N4CCC(C(=O)O)CC4)cc3)cnc2n1  inhibition (luciferase; 10 µM): -18.1%
O=C(Nc1c2c(cc3c1CCC3)CCC2)NS(=O)(=O)/C=C/c1nccs1  inhibition (human, liver microsomes; 2 µM, pH 7.4): 8.8%
CCN(Cc1cnc2nc(N)nc(N)c2n1)c1ccc(C(=O)N2CCC(C(=O)OC)CC2)cc1  inhibition (luciferase; 10 µM): -11.1%
C[C@@H](c1ccc2nccn2c1)n1nnc2ncc(-c3cnn(C)c3)nc21  IC50 (human, liver microsomes; pH 7.4): 100 µM
